Measured values reported in article PMC10798254 (Indian Journal of Nuclear Medicine : IJNM : The Official …, 2023).

How the values were obtained:
Serum TSH [1] = settings: ref the guidelines; cited from earlier work
Serum TSH [2] = experiment: Levothyroxine dose for TSH suppression in thyroid cancer; type: in vivo, Indian thyroid cancer patients
Procedure, shortened: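 Follow-up visits of treated thyroid cancer outpatients were evaluated prospectively, recording age, sex, weight, initial ATA risk category, serum TSH and prescribed levothyroxine. Visits with suppressed TSH were selected and dose per kg body weight calculated. Mean, median, range and lowest dose/kg were derived.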

- patients receiving more than 2ug/kg in excess TSH suppression (Serum TSH [2]; 14 patients, TSH 0.01-0.09 mIU/L): 44%
Structure (SMILES): N[C@@H](Cc1cc(I)c(Oc2cc(I)c(O)c(I)c2)c(I)c1)C(=O)O [Levothyroxine]
- dose required for long-term TSH suppression (Serum TSH [1]): 2.2-2.7 ug/kg body weight
- patients with suppressed TSH values with less than 2ug/kg dose (Serum TSH [2]; 16 patients): 50%
- mean suppressive dose (Serum TSH [2]; 36 patients, 90 follow-ups with suppressed TSH, SD 0.49): 2.21 ug/kg body weight
- maximum dose (Serum TSH [2]; in vivo): 3.33 µg/kg
- minimum dose required to keep the patient in suppression (Serum TSH [2]; in vivo): 1.29 µg/kg
